Data as given in ChEMBL document CHEMBL1151472, “In vitro interactions between tacrolimus and azoles against Candida albicans determined by different methods” (2008).
≈ marks a conversion by molar mass, not a printed value.

Legend:
Type in all cases: functional
Candida albicans [1] = test: Antimicrobial activity against azole-susceptible Candida albicans isolate CA14 assessed as log reduction in colony count at 1 ug/ml co-treated with calcineurin signaling inhibitor tacrolimus after 48 hrs by time killing test
Method in brief: (§1)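 Time-kill was started at 10^5 CFU/ml, with 10 μg/ml FLC or 1 μg/ml ITR or VRC, alone or with 0.016 μg/ml FK506, and DMSO <1%, at 35°C. At 0, 6, 12, 24 and 48 h, aliquots were serially diluted and plated on Sabouraud agar, then counted after 48 h at 35°C. Triplicate means.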

Candida albicans [2] = test: Antimicrobial activity against azole-susceptible Candida albicans isolate CA14 assessed as log reduction in colony count at 1 ug/ml co-treated with calcineurin signaling inhibitor tacrolimus after 48 hrs by XTT assay
Method in brief: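 Time-kill assay starting at 10^5 CFU/ml with azole 1 μg/ml plus FK506 0.016 μg/ml at 35°C, with a drug-free control and DMSO <1%. At 48 h, a 100 μl aliquot was mixed with XTT-menadione (XTT 0.5 g/liter in Ringer's lactate, menadione 10 μM final) and incubated in the dark up to 2 h at 35°C. A492 was converted to CFU by standard curve (Y = 4.2610x + 4.2087).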

Candida albicans [3] = test: Antimicrobial activity against azole-resistant Candida albicans isolate CA10 assessed as log reduction in colony count at 1 ug/ml co-treated with calcineurin signaling inhibitor tacrolimus after 48 hrs by time killing test; method in brief: as §1
Candida albicans [4] = test: Antimicrobial activity against azole-resistant Candida albicans isolate CA10 assessed as log reduction in colony count at 1 ug/ml co-treated with calcineurin signaling inhibitor tacrolimus after 48 hrs by XTT assay
Method in brief: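 Same time-kill setup (10^5 CFU/ml start, azole ± 0.016 μg/ml FK506, 35°C). At each time point, aliquots were mixed 1:1 with XTT (0.5 g/liter in Ringer's lactate) plus 10 μM menadione final. Incubation was in the dark for up to 2 h at 35°C, then formazan was read at 492 nm. OD was converted to CFU via a standard curve (Y = 4.2610x + 4.2087). Triplicate.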

Candida albicans [5] = test: Antimicrobial activity against azole-susceptible Candida albicans isolate CA5 after 48 hrs by broth microdilution method; details: isolate CA5, 48 h
Method in brief: (§2)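 CLSI M27-A2 broth microdilution was run in RPMI 1640 (pH 7.0, 2% dextrose, 0.165 M MOPS). Inoculum was 2.5 × 10^3 CFU/ml, incubated 35°C for 48 h without shaking. Plates were read visually (0–5 scale) and at OD 492 nm. MIC80 = lowest concentration giving an 80% absorbance decrease vs drug-free control. Triplicate.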

Candida albicans [6] = test: Antimicrobial activity against azole-susceptible Candida albicans isolate CA8 after 48 hrs by broth microdilution method; details: isolate CA8, 48 h; method in brief: as §2
Candida albicans [7] = test: Antimicrobial activity against azole-susceptible Candida albicans isolate CA12 after 48 hrs by broth microdilution method; details: isolate CA12, 48 h; method in brief: as §2
Candida albicans [8] = test: Antimicrobial activity against azole-susceptible Candida albicans isolate CA14 after 48 hrs by broth microdilution method; details: isolate CA14, 48 h; method in brief: as §2
Candida albicans [9] = test: Antimicrobial activity against azole-susceptible Candida albicans isolate CA129 after 48 hrs by broth microdilution method; details: isolate CA129, 48 h; method in brief: as §2
Candida albicans [10] = test: Antimicrobial activity against azole-resistant Candida albicans isolate CA10 after 48 hrs by broth microdilution method; details: isolate CA10, 48 h
Method in brief: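 Broth microdilution per CLSI M27-A2 in RPMI 1640 (pH 7.0, 2% dextrose, 0.165 M MOPS), final inoculum 2.5 × 10^3 CFU/ml; 35°C without shaking for 48 h. Read visually (0–5 scale) and by OD 492 nm; MIC80 = lowest concentration giving 80% drop in absorbance versus drug-free control. Triplicate.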

Candida albicans [11] = test: Antimicrobial activity against azole-resistant Candida albicans isolate CA15 after 48 hrs by broth microdilution method; details: isolate CA15, 48 h; method in brief: as §2
Candida albicans [12] = test: Antimicrobial activity against azole-resistant Candida albicans isolate CA16 after 48 hrs by broth microdilution method; details: isolate CA16, 48 h; method in brief: as §2
Candida albicans [13] = test: Antimicrobial activity against azole-resistant Candida albicans isolate CA135 after 48 hrs by broth microdilution method; details: isolate CA135, 48 h; method in brief: as §2
Candida albicans [14] = test: Antimicrobial activity against azole-resistant Candida albicans isolate CA137 after 48 hrs by broth microdilution method; details: isolate CA137, 48 h; method in brief: as §2
Candida albicans [15] = test: Antimicrobial activity against azole-susceptible Candida albicans isolate CA5 co-treated with calcineurin signaling inhibitor tacrolimus after 48 hrs by microdilution checkerboard technique; details: isolate CA5, 48 h
Method in brief: (§3)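 Checkerboard microdilution in MOPS-buffered RPMI 1640 (pH 7.0, 2% dextrose) with 2.5 × 10^3 CFU/ml for 48 h at 35°C. Final FK506 was 0.002–0.125 μg/ml. Azole finals were FLC 0.125–128 μg/ml, and ITR and VRC 0.008–8 μg/ml. MIC80 is an 80% OD492 decrease vs drug-free control. Interaction was scored by FICI (synergy ≤0.5, antagonism >4) and by ΔE from triplicates.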

Candida albicans [16] = test: Antimicrobial activity against azole-susceptible Candida albicans isolate CA8 co-treated with calcineurin signaling inhibitor tacrolimus after 48 hrs by microdilution checkerboard technique; details: isolate CA8, 48 h; method in brief: as §3
Candida albicans [17] = test: Antimicrobial activity against azole-susceptible Candida albicans isolate CA12 co-treated with calcineurin signaling inhibitor tacrolimus after 48 hrs by microdilution checkerboard technique; details: isolate CA12, 48 h; method in brief: as §3
Candida albicans [18] = test: Antimicrobial activity against azole-susceptible Candida albicans isolate CA14 co-treated with calcineurin signaling inhibitor tacrolimus after 48 hrs by microdilution checkerboard technique; details: isolate CA14, 48 h; method in brief: as §3
Candida albicans [19] = test: Antimicrobial activity against azole-susceptible Candida albicans isolate CA129 co-treated with calcineurin signaling inhibitor tacrolimus after 48 hrs by microdilution checkerboard technique; details: isolate CA129, 48 h; method in brief: as §3
Candida albicans [20] = test: Antimicrobial activity against azole-resistant Candida albicans isolate CA10 co-treated with calcineurin signaling inhibitor tacrolimus after 48 hrs by microdilution checkerboard technique; details: isolate CA10, 48 h; method in brief: as §3
Candida albicans [21] = test: Antimicrobial activity against azole-resistant Candida albicans isolate CA15 cotreated with calcineurin signaling inhibitor Tacrolimus after 48 hrs by microdilution checkerboard technique; details: isolate CA15, 48 h; method in brief: as §3
Candida albicans [22] = test: Antimicrobial activity against azole-resistant Candida albicans isolate CA16 cotreated with calcineurin signaling inhibitor Tacrolimus after 48 hrs by microdilution checkerboard technique; details: isolate CA16, 48 h; method in brief: as §3
Candida albicans [23] = test: Antimicrobial activity against azole-resistant Candida albicans isolate CA135 cotreated with calcineurin signaling inhibitor Tacrolimus after 48 hrs by microdilution checkerboard technique; details: isolate CA135, 48 h; method in brief: as §3
Candida albicans [24] = test: Antimicrobial activity against azole-resistant Candida albicans isolate CA137 cotreated with calcineurin signaling inhibitor Tacrolimus after 48 hrs by microdilution checkerboard technique; details: isolate CA137, 48 h; method in brief: as §3

Work on CCC(C)n1ncn(-c2ccc(N3CCN(c4ccc(OCC5COC(Cn6cncn6)(c6ccc(Cl)cc6Cl)O5)cc4)CC3)cc2)c1=O (configuration not stated) [ITRACONAZOLE] yielded an Activity (Candida albicans [1]) of 2.13, an Activity (Candida albicans [2]) of 1.4 and an Activity (Candida albicans [3]) of 2.12. For the same compound, the Activity (Candida albicans [4]) was 2.46, the MIC (Candida albicans [5]) was 0.031 µg/mL (≈ 0.0439 µM) and the MIC (Candida albicans [6]) was 0.016 µg/mL (≈ 0.0227 µM). For the same compound, the MIC (Candida albicans [7]) was 0.063 µg/mL (≈ 0.0893 µM), the MIC (Candida albicans [8]) was 0.063 µg/mL (≈ 0.0893 µM) and the MIC (Candida albicans [9]) was 0.063 µg/mL (≈ 0.0893 µM). For the same compound, the MIC (Candida albicans [10]) was 128 µg/mL (≈ 181 µM), the MIC (Candida albicans [11]) was 32 µg/mL (≈ 45.3 µM) and the MIC (Candida albicans [12]) was 32 µg/mL (≈ 45.3 µM). The MIC (Candida albicans [13]) was 16 µg/mL (≈ 22.7 µM), the MIC (Candida albicans [14]) was 16 µg/mL (≈ 22.7 µM) and the MIC (Candida albicans [15]) was 0.031 µg/mL. For the same compound, the MIC (Candida albicans [16]) was 0.008 µg/mL, the MIC (Candida albicans [17]) was 0.031 µg/mL and the MIC (Candida albicans [18]) was 0.031 µg/mL. For the same compound, the MIC (Candida albicans [19]) was 0.031 µg/mL, the MIC (Candida albicans [20]) was 0.031 µg/mL and the MIC (Candida albicans [21]) was 0.063 µg/mL. For the same compound, the MIC (Candida albicans [22]) was 0.016 µg/mL, the MIC (Candida albicans [23]) was 0.016 µg/mL and the MIC (Candida albicans [24]) was 0.063 µg/mL.

Compound C[C@@H](c1ncncc1F)[C@](O)(Cn1cncn1)c1ccc(F)cc1F [VORICONAZOLE] has an Activity (Candida albicans [1]) of 1.49, an Activity (Candida albicans [3]) of 2.15 and an Activity (Candida albicans [4]) of 2.26. The MIC (Candida albicans [5]) was 0.016 µg/mL (≈ 0.0458 µM), the MIC (Candida albicans [6]) was 0.008 µg/mL (≈ 0.0229 µM) and the MIC (Candida albicans [7]) was 0.031 µg/mL (≈ 0.0887 µM). The MIC (Candida albicans [8]) was 0.008 µg/mL (≈ 0.0229 µM), the MIC (Candida albicans [9]) was 0.016 µg/mL (≈ 0.0458 µM) and the MIC (Candida albicans [10]) was 64 µg/mL (≈ 183 µM). The MIC (Candida albicans [11]) was 8 µg/mL (≈ 22.9 µM), the MIC (Candida albicans [12]) was 8 µg/mL (≈ 22.9 µM) and the MIC (Candida albicans [13]) was 8 µg/mL (≈ 22.9 µM). It also gave an MIC (Candida albicans [14]) of 8 µg/mL (≈ 22.9 µM), an MIC (Candida albicans [15]) of 0.016 µg/mL and an MIC (Candida albicans [16]) of 0.016 µg/mL. For the same compound, the MIC (Candida albicans [17]) was 0.016 µg/mL, the MIC (Candida albicans [18]) was 0.008 µg/mL and the MIC (Candida albicans [19]) was 0.008 µg/mL. The MIC (Candida albicans [20]) was 0.008 µg/mL, the MIC (Candida albicans [21]) was 0.008 µg/mL and the MIC (Candida albicans [22]) was 0.008 µg/mL. For the same compound, the MIC (Candida albicans [23]) was 0.016 µg/mL and the MIC (Candida albicans [24]) was 0.008 µg/mL.
